This is one part of a sample in which hits are shown more often than they occur.
PGC1a Ac signal: compounds raising PGC1a acetylation signal, primary screen, PGC1a modulator project, cell-based, U2OS, AlphaScreen, signal-increasing mode | overnight | activation, % at 15.6 µM | 0.21% of 350,000 active;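 active = every replicate reaching activation of at least 50%, whatever the mean replicate activation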;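 note: hits raise the AlphaScreen acetylation signal above neutral controls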
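System: Flag-PGC1a/GCN5 U2OS cells | Quantity: 7000 cells/well | Times: Overnight compound treatment, 37 °C | Measured by: AlphaScreen proximity luminescence, anti-acetyl-lysine antibody | Dosing: One concentration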
Starred values were filed as active, the others as inactive.

SMILES	PGC1a Ac signal
O=C(C[C@H]1CC[C@H](NC(=O)C2CCC2)[C@@H](CO)O1)NCC1CC1	-57
C=CCNS(=O)(=O)c1cccc2cc(C(=O)O)c(O)cc12	-95
CN1C(C(=O)Nc2ccccn2)=C(O)c2sc(Cl)cc2S1(=O)=O	-53
C[C@@H]1CN([C@H](C)CO)C(=O)c2cc(NS(=O)(=O)c3cccs3)ccc2O[C@@H]1CN(C)S(=O)(=O)c1ccc(F)cc1	-43
C[C@H](CO)N1C[C@H](C)[C@H](CN(C)C(=O)C2CCCCC2)Oc2cc(-c3ccccc3)ccc2S1(=O)=O	63*
O=C(NCc1cccc(Cl)c1)c1ccc(-n2ccnc2)c2ccoc12	52*
COc1ccc(-c2cc(C(F)(F)F)nc(S(C)(=O)=O)n2)cc1	66*
CN(C)C(=O)C[C@@H]1C=C[C@@H](NS(=O)(=O)c2ccccc2)[C@@H](CO)O1	-54
Cc1ccc(C)n1-c1ccc(-c2nnco2)cc1	-52
COc1cc(OC)cc(C(=O)N[C@H](C(=O)OCC(=O)NC(=O)NC(C)(C)C)C(C)C)c1	-43
N#CC1=C(N)Oc2n[nH]c(-c3ccccc3)c2C1c1ccncc1 (stereo unspecified)	55*
Cc1cc(C)n(-c2ccc(Cl)c(C(=O)OCC(N)=O)n2)n1	-46
CCN(CC)CCOc1ccc(/C(=C(\Cl)c2ccccc2)c2ccccc2)cc1	80*
CCS(=O)(=O)c1ccc(O)c(NC(=O)COc2ccc(Br)cc2)c1	-97
CCCCOc1ccc(CNC(=O)NS(=O)(=O)c2ccc(OCC(C)C)cc2)cc1	-49
Cc1cc(C)n(C(=O)c2ccc([N+](=O)[O-])cc2N)n1	-44
CC(C)(C)NC(=O)Cn1nnc(-c2ccc(OCc3c(F)cccc3Cl)cc2)n1	66*
Fc1cccc(CN2C[C@@H]3N[C@H](C2)C3c2ccc(/C=C/c3ccccc3)cc2)c1 (stereo partly specified)	66*
O=C(NCc1ccc2c(c1)OCO2)c1ccc(NC(=O)C2CCCO2)cc1 (stereo unspecified)	66*
CCOc1ccc(N(C(=O)Nc2ccccc2)C2=NCCC2)cc1	-44
Cc1ccc(S(=O)(=O)N(C)C[C@@H]2Oc3cc(C#Cc4ccncc4)ccc3S(=O)(=O)N([C@@H](C)CO)C[C@H]2C)cc1	-60
O=C(Nc1cccc(F)c1)C1CCN(S(=O)(=O)c2cccc3nonc23)CC1	-57
CC(C)(C)c1ccc(NC(=O)N2CCCN(c3ccc([N+](=O)[O-])cn3)CC2)cc1	186*
Cc1nnc(SCC(=O)N2CCC(c3noc4ccc(F)cc34)CC2)s1	-57
Cc1ccc(NC(=S)NNC(=O)c2nn(C)c(C)c2Cl)cc1	-42
SMILES	PGC1a Ac signal
CCn1c(=N)n(CC(=O)c2ccc(OC)c(OC)c2)c2ccccc21	-46
O=C1c2ccc(-c3ccc4c(c3)C(=O)N(CCCO)C4=O)cc2C(=O)N1CCCO	-70
Cc1ccc2nc(C)cc(OCC(=O)O)c2c1	59*
CC(=O)Nc1ccc(NS(=O)(=O)c2ccc(C)cc2)cc1[N+](=O)[O-]	58*
O=C(CC1CC1)N[C@H]1CC[C@@H](CCNS(=O)(=O)c2ccc(Cl)cc2)O[C@@H]1CO	-67
CNC[C@@H](CC1CCCCC1)NC[C@H](CC(C)C)NCCc1cccc(C(F)(F)F)c1	-88
CCN(C(=O)COC(=O)/C=C/c1cccc(Cl)c1)c1c(N)n(Cc2ccccc2)c(=O)[nH]c1=O	-42
N#C/C(=C\C=C\c1ccccc1[N+](=O)[O-])C(=O)NCc1ccccc1	128*
Oc1ccc(/C=N/Nc2nc(-c3ccc(Cl)cc3)cc(C(F)(F)F)n2)cc1	-64
C=CC(=O)NC(C)(C)Cc1ccccc1	-44
COc1cc(CN2[C@@H]3CNC[C@H]2C3c2ccc(-c3ccccc3)cc2)cc(OC)c1 (stereo partly specified)	52*
Cc1ccc(N)cc1S(=O)(=O)N(C)C	-46
C[C@@H]1CN([C@H](C)CO)C(=O)c2cc(NC(=O)Cc3ccccc3)ccc2O[C@@H]1CN(C)Cc1ccncc1	-49
OC[C@@H]1CN(Cc2ccccc2)C[C@H](n2cnc3c(NCc4ccco4)ncnc32)O1	-101
C=CCN1C(=O)N(/C=C/C)c2cccc3cccc1c23	60*
CCOc1ccc2c(c1)C(C)=CC(C)(C)N2S(=O)(=O)c1ccc(C)cc1	64*
O=C(Cc1ccccn1)NCC[C@@H]1CC[C@@H](NC(=O)Nc2ccc(C(F)(F)F)cc2)[C@@H](CO)O1	-45
Cc1ccccc1-c1ccc2c(c1)O[C@H](CN(C)Cc1ccncc1)[C@@H](C)CN([C@@H](C)CO)S2(=O)=O	57*
Cc1c(C(=S)Nc2ccccc2)cnn1-c1ccc([N+](=O)[O-])cc1	71*
CC1CN(S(=O)(=O)c2ccc(C(=O)NCCCn3ccnc3)cc2)CC(C)O1 (stereo unspecified)	411*
COc1ccc(S(=O)(=O)N(C)C[C@@H]2Oc3cc(C#CC4CC4)ccc3S(=O)(=O)N([C@@H](C)CO)C[C@@H]2C)cc1	136*
CCOc1ccc(NC(=O)c2cccc3c2C(=O)N(CCOC)C3)cc1	94*
C[C@H]1CN([C@@H](C)CO)S(=O)(=O)c2ccc(C3=CCCC3)cc2O[C@@H]1CN(C)C	-59
Cc1ccc(-c2cnc3c(c2)C(=O)N([C@@H](C)CO)C[C@@H](C)[C@H](CN(C)C)O3)cc1	-109
CCOc1ccc(Nc2ncnc3ccc([N+](=O)[O-])cc23)cc1	-50
SMILES	PGC1a Ac signal
COc1cccc(N(CC(=O)N2CCN(Cc3ccccc3)CC2)S(C)(=O)=O)c1	-46
O=C(C(Br)=Cc1ccccc1)c1ccccc1	160*
N#Cc1ccc(CCc2ccccc2)[nH]c1=O	-43
Oc1ccc(C=Nc2ccc(N3CCOCC3)cc2)c(O)c1	-64
CC1(C)CC(NC(=S)NC(=O)c2cc(Br)ccc2Cl)CC(C)(C)N1	226*
COc1ccc(NC(=O)CN(C)C(=O)c2cnc(Cl)c(Cl)c2)cc1	-44
CC[C@H](C)[C@@H]1OC(=O)[C@@H](C)[C@@H](CC)NC(=O)[C@H](C)N(C)C(=O)C(C)(C)C(=O)C(C)NC(=O)[C@H](Cc2ccccc2)N(C)C(=O)[C@H](C(C)C)N(C)C(=O)CNC(=O)[C@H](CC(C)C)N(C)C(=O)CNC1=O (stereo partly specified)	-76
Cn1cnnc1Sc1ccc(/C=C/C(=O)c2ccc(O)cc2)cc1[N+](=O)[O-]	58*
Cc1ccc(-c2ccc(/C=N/NC(=O)Cc3nnc(N)s3)o2)cc1Cl	-43
COc1cccc(-c2ccc(C3[C@@H]4CN(S(=O)(=O)c5cccc(OC)c5)C[C@H]3N4)cc2)c1 (stereo partly specified)	57*
c1ccc(N2CCN(C3CC4CCC3C4)CC2)cc1 (stereo unspecified)	-53
CSc1nc2nccc(/C=C\c3ccccc3)n2n1	-50
O=C(C[C@@H]1C=C[C@@H](NC(=O)Nc2ccc(C(F)(F)F)cc2)[C@H](CO)O1)NCc1ccccn1	-43
O=C1C(c2ccccc2)C(c2ccccc2)NC(c2ccccc2)C1c1ccccc1 (stereo unspecified)	55*
CCCN(CC)c1ncnc2[nH]ncc12	-44
CCOC(=O)c1c(NC(=O)/C=C/C(=O)O)sc(C)c1-c1ccc(C(C)(C)C)cc1	-47
